Reference: ChEMBL document CHEMBL1134593, “Acyclic and cyclopropyl analogues of adenosine bisphosphate antagonists of the P2Y1 receptor: structure-activity relationships and receptor docking” (J Med Chem, 2001)

Columns and labels:
[1] = target: P2Y purinoceptor 1 (Meleagris gallopavo) (UniProt P49652); assay: In vitro antagonist activity against turkey P2Y1 receptor, expressed as percent of maximal inhibition at 100 uM; format: functional; parameters: scale not given: the % may be the effect or the level left
Chain of P2Y purinoceptor 1 (Meleagris gallopavo) (P49652 whole entry): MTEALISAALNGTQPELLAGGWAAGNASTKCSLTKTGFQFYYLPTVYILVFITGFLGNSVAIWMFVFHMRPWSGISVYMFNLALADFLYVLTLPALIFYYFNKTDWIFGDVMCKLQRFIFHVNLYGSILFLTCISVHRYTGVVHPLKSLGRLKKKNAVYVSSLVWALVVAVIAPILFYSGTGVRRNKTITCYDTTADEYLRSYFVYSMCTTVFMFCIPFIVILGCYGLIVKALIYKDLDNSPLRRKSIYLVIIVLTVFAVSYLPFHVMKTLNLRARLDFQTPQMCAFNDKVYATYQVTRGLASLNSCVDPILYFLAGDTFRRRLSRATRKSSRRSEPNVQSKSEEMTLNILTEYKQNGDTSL

P2Y purinoceptor 1 = P2Y purinoceptor 1 (Meleagris gallopavo, UniProt P49652); assay: Inhibitory concentration against P2Y1 receptor in turkey erythrocyte membranes; format: cell membranes
Chain of P2Y purinoceptor 1 (P49652 whole entry): as above
In short: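 Turkey erythrocytes labeled 18–24 h at 37 °C with 2-[3H]myo-inositol in inositol-free DMEM, then lysed hypotonically (5 mM sodium phosphate pH 7.4, 5 mM MgCl2, 1 mM EGTA) to give ghosts. Phospholipase C assayed in Hepes pH 7.0 buffer with 1 μM GTPγS, antagonist and 30 nM 2-MeSADP, 5 min at 30 °C. Total [3H]inositol phosphates quantified by anion exchange.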

Compound	Activity [1] [%]	IC50 (P2Y purinoceptor 1) [µM]
CNc1nc(Cl)nc2c1ncn2C(COP(=O)(O)O)COP(=O)(O)O	100	4.56
CNc1ncnc2c1ncn2CCC(COP(=O)(O)O)COP(=O)(O)O	100	1.6
CNc1nc(Cl)nc2c1ncn2CC(COC(C)=O)COP(=O)(O)O (stereo unspecified)	65	37.6
CNc1nc(Cl)nc2c1ncn2C[C@H](COP(=O)(O)O)OP(=O)(O)O	100	7.86
CNc1nc(Cl)nc2c1ncn2CC(COP(=O)(O)O)COP(=O)(O)OP(=O)(O)O (stereo unspecified)	100	0.23
CNc1nc(Cl)nc2c1ncn2CC(CCOP(=O)(O)O)CCOP(=O)(O)O	100	2.04
CNc1nc(Cl)nc2c1ncn2CC(COP(=O)(O)O)COP(=O)(OC)OC (stereo unspecified)	78	31
CNc1nc(Cl)nc2c1ncn2CCC(COP(=O)(O)O)COP(=O)(O)O	99	0.84
CNc1nc(Cl)nc2c1ncn2CC1CC1(COP(=O)(O)O)COP(=O)(O)O (stereo unspecified)	100	1.9
CNc1nc(Cl)nc2c1ncn2CC1[C@H](COP(=O)(O)O)[C@H]1COP(=O)(O)O (stereo partly specified)	100	2.7
CNc1nc(Cl)nc2c1ncn2C[C@@H](COP(=O)(O)O)OP(=O)(O)O	100	1.47
CNc1nc(Cl)nc2c1ncn2C[C@H]1[C@H](COP(=O)(O)O)[C@@H]1COP(=O)(O)O	100	1.74
CNc1nc(Cl)nc2c1ncn2C1CC1(COP(=O)(O)O)COP(=O)(O)O (stereo unspecified)	100	2.36
CNc1nc(Cl)nc2c1ncn2CC(COP(=O)(O)O)COP(=O)(O)O	100	0.48
CNc1ncnc2c1ncn2CC(COP(=O)(O)O)COP(=O)(O)O	100	1.09
CNc1nc(Cl)nc2c1ncn2CC(CO)COP(=O)(O)O (stereo unspecified)	68	22.6
CNc1nc(Cl)nc2c1ncn2C[C@@H]1[C@H](COP(=O)(O)O)[C@@H]1COP(=O)(O)O	100	2.17
CNc1nc(Cl)nc2c1ncn2CC=C(COP(=O)(O)O)COP(=O)(O)O	100	2.1
